Gli-Sufu block: Gli-Sufu pathway antagonists, primary screen, luciferase luminescence, Sufu-KO-LIGHT cells, uHTS; AID 588413, 2011; inhibition, % at 5 µM; Sufu-KO-LIGHT fibroblasts, Gli luciferase reporter luminescence; 340,000 compounds, 0.74% hits;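 active = inhibition above about 55%, limit read from the data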;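 note: 0% = DMSO-treated cells and 100% = wells with medium but no cells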
697 NFkB inh: inhibitors of PMA/ionomycin-induced NF-kB reporter, 697 cells, primary screen, B-cell NF-kB inhibitor project, cell-based, luminescence, uHTS; 697 B-cell NF-kB luciferase reporter, 16 h; inhibition, % at 4 µM; 330,000 compounds, 0.33% hits; in the data active = inhibition above about 35%
XBP1 UPR activ: activators of adaptive XBP1 UPR arm, primary screen, cell-based, CHO-XBP1 luciferase reporter, luminescence, uHTS; AID 463104, 2010; activation, % at 20 µM; IRE1-XBP1 UPR activation; percent of tunicamycin response, DMSO as zero; 330,000 compounds, 0.33% hits;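 active = versus positive control, 20 µM dose yields 30% or more activation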;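 note: 100% = tunicamycin at 10 µg/mL and 0% = DMSO only wells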
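Material: CHO-XBP1 cells stably carrying IRE1-XBP1-driven luciferase reporter / Amount: 1000 cells per well / Compound: 20 µM, 1% DMSO / Times: 6 h treatment, 37 °C / Detection: luciferase luminescence / Measure: % activation of reporter signal versus tunicamycin and DMSO controls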
Jurkat NFkB inh: inhibitors of induced NF-kB luciferase reporter, primary screen, TCR NF-kB activation inhibitor project, cell-based, luminescence, uHTS | Jurkat, PMA/ionomycin-induced NF-kB luciferase reporter | 330,000 compounds, 0.53% hits | inhibition, % at 4 µM; in the data active = inhibition above about 50%
UPR CHOP act: activators of apoptotic CHOP UPR arm, primary screen, cell-based, CHO-CHOP luciferase reporter, luminescence, uHTS; UPR activation; percent of tunicamycin response over DMSO baseline; activation, % at 10 µM; 330,000 compounds, 0.34% hits;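 active = at 10 µM dose, activation of 40% or more, normalized to positive control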;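 note: 100% = tunicamycin at 10 µg/mL and 0% = DMSO alone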
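Material: CHO-CHOP cells, stable luciferase reporter of PERK-eIF2a-CHOP signalling; quantity: 500 reporter cells seeded per well; buffer or medium: F12 medium containing 10% fetal bovine serum; compound: one dose, 10 µM in 0.5% DMSO; incubation: 6 h compound treatment, 37 °C; measured by: Steady-Glo luciferase luminescence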
CHOP inhibitor: inhibitors of CHOP promoter induction, primary screen, cell-based, unfolded protein response, luciferase reporter. CHO-K1 CHOP-promoter luciferase, tunicamycin-induced, 15-18 h. inhibition, % at 10 µM. 220,000 compounds, 3.8% hits. AID 2732, 2010;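 active = compounds that reduced the stress-induced luciferase reporter signal by more than about 70% of percent inhibition, limit read from the data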;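 note: 0% = tunicamycin plus vehicle and 100% = wells without tunicamycin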
Gli antag conf: Gli-SUFU pathway antagonists, confirmation, single concentration, luciferase luminescence, Sufu-KO-LIGHT cells; shares compounds with Gli-Sufu block; Gli luciferase reporter; inhibition, % at 5 µM; 2,500 compounds, 40% hits; AID 602428, 2012;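 active = mean inhibition at 5 µM reaching about 45%, limit read from the data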;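 note: plate controls were DMSO-treated cells for no effect and wells lacking cells for full effect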
Gli cytotox: cytotoxicity in Sufu-KO-LIGHT cells, confirmation, cytotoxicity control for Gli-SUFU antagonist project, cell-based, ATP luminescence, single concentration; shares compounds with Gli-Sufu block; cytotoxicity, % at 5 µM; 2,500 compounds, 32% hits; AID 651994, 2013;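 active = mean cytotoxicity at 5 µM above about 25%, limit read from the data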;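 note: cells exposed to compound overnight for roughly 16 to 18 hours; plate controls were DMSO wells with cells for no effect and medium without cells for full effect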
Wnt3a counter: Wnt3a reporter signal inhibition, confirmation, counter-screen for Gli-SUFU antagonist project, Wnt-LIGHT cells, luminescence, single concentration. shares compounds with Gli-Sufu block. Wnt3a-driven luciferase reporter. inhibition, % at 6.25 µM. 2,500 compounds, 20% hits;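 active = mean inhibition above about 25%, limit read from the data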
* = called active by the depositor. Only some compounds are listed: those with a hit (about 3.9% of all), similar ones and a draw of the others.

Results for O=c1[nH]c(=O)n(-c2ccc(F)cc2)c2c1C(C(F)(F)F)(C(F)(F)F)N=C(c1ccc(F)cc1)N2 ?
Gli-Sufu block: 75.2*; 697 NFkB inh: -46.6; XBP1 UPR activ: 0.8; Jurkat NFkB inh: 19.8; UPR CHOP act: 0.2; CHOP inhibitor: 43.0; Gli antag conf: 68.5*; Gli cytotox: 10.0; Wnt3a counter: 77.2*

What do the screens show for `Cc1ccc(OCc2cc(C(=O)NC3CCCCC3)no2)cn1`?
Gli-Sufu block: 56.8*; 697 NFkB inh: -40.3; XBP1 UPR activ: -3.0; Jurkat NFkB inh: 6.0; UPR CHOP act: -2.2; Gli antag conf: 27.0; Gli cytotox: 17.5; Wnt3a counter: -12.9

How did Cc1cc(C(=O)NCc2ccccc2)no1 do in these assays?
Gli-Sufu block: 88.9*; 697 NFkB inh: 20.2; XBP1 UPR activ: -0.5; Jurkat NFkB inh: 1.5; UPR CHOP act: 1.1; CHOP inhibitor: -13.8; Gli antag conf: 22.7; Gli cytotox: 19.1; Wnt3a counter: -9.3

How did CCN(CC)CCn1c(NCc2ccc(OC)cc2)nc2ccccc21 do in these assays?
Gli-Sufu block: 55.8*; 697 NFkB inh: -44.0; XBP1 UPR activ: 1.5; Jurkat NFkB inh: 9.3; UPR CHOP act: -0.6; CHOP inhibitor: -10.3; Gli antag conf: 26.3; Gli cytotox: 6.3; Wnt3a counter: -18.4

How did CN1CCN(CCC(=O)Nc2ccc(Br)cc2)CC1 do in these assays?
Gli-Sufu block: 84.4*; 697 NFkB inh: -5.5; XBP1 UPR activ: -1.7; Jurkat NFkB inh: -15.2; UPR CHOP act: -0.9; CHOP inhibitor: 17.9; Gli antag conf: 11.2; Gli cytotox: 16.1; Wnt3a counter: -15.8

What do the screens show for `Cc1ccc(C2C(C#N)=C(N)N(c3cccnc3)C3=C2C(=O)CCC3)s1` (stereo not drawn)?
Gli-Sufu block: 60.3*; 697 NFkB inh: -41.3; XBP1 UPR activ: 1.5; Jurkat NFkB inh: -1.6; UPR CHOP act: -0.1; CHOP inhibitor: 12.7; Gli antag conf: 28.9; Gli cytotox: 3.1; Wnt3a counter: -3.7

What do the screens show for `CCN1C/C(=C\c2cc(OC)c(OC)c(OC)c2)C2=NN(c3ccccc3)C(c3cc(OC)c(OC)c(OC)c3)C2C1` (stereo not drawn)?
Gli-Sufu block: 53.2; Gli antag conf: 29.8; Gli cytotox: 16.9; Wnt3a counter: -9.2

What do the screens show for `CCOC(=O)C1=C(C)OC(N)=C(C#N)C1c1cc2ccccc2nc1N1CCCCC1` (stereo not drawn)?
Gli-Sufu block: 50.4; 697 NFkB inh: 2.6; XBP1 UPR activ: -1.5; Jurkat NFkB inh: -4.9; UPR CHOP act: 0.3; CHOP inhibitor: 7.5; Gli antag conf: 35.1; Gli cytotox: 15.6; Wnt3a counter: -13.9

How did CC(=O)c1c(C)[nH]c(C(=O)OCC(=O)N(Cc2ccccc2)C(C)(C)C)c1C do in these assays?
Gli-Sufu block: -1.1; 697 NFkB inh: 1.1; XBP1 UPR activ: -3.7; Jurkat NFkB inh: 8.6; UPR CHOP act: 4.2

What do the screens show for `CC1(C)CC(CC(=O)Nc2ccc([N+](=O)[O-])cc2)C(=O)O1` (stereo not drawn)?
Gli-Sufu block: -0.2; 697 NFkB inh: 24.7; XBP1 UPR activ: 1.2; Jurkat NFkB inh: 9.2; UPR CHOP act: -2.3; CHOP inhibitor: 12.2

How did O=C(Cc1ccc(Cl)cc1Cl)Nc1ccncc1Cl do in these assays?
Gli-Sufu block: 73.0*; 697 NFkB inh: -4.9; XBP1 UPR activ: -3.4; Jurkat NFkB inh: 18.1; UPR CHOP act: 5.1; Gli antag conf: 49.3*; Gli cytotox: 22.9; Wnt3a counter: 31.8*

Results for O=[N+]([O-])c1ccc(CSc2ncnc3c2ncn3[C@@H]2O[C@H](CO)[C@H](O)C2O)cc1 (stereo partly drawn) ?
CHOP inhibitor: 1.5

What do the screens show for `COc1cc2[nH]c(=O)n(CCC(=O)N3CCN(Cc4ccccc4)CC3)c(=O)c2cc1OC`?
Gli-Sufu block: 3.4; 697 NFkB inh: -0.3; XBP1 UPR activ: -1.9; Jurkat NFkB inh: -8.4; UPR CHOP act: -0.7; CHOP inhibitor: -11.7

Results for Cc1cnc(C(=O)N2CCN(S(=O)(=O)c3ccc(F)c(F)c3F)CC2)cn1 ?
Gli-Sufu block: 4.5; 697 NFkB inh: 1.2; XBP1 UPR activ: -2.5; Jurkat NFkB inh: 15.9; UPR CHOP act: -0.7

Results for Cc1ccsc1CNc1ncnc2ccc(-c3c(C)noc3C)cc12 ?
Gli-Sufu block: 53.2; 697 NFkB inh: 24.5; XBP1 UPR activ: -2.9; Jurkat NFkB inh: -6.9; UPR CHOP act: -1.7; Gli antag conf: 61.8*; Gli cytotox: 25.4*; Wnt3a counter: -3.3

Results for CC1Cc2ccccc2N1S(=O)(=O)c1cccc(C(=O)c2nccn2C)c1 (stereo not drawn) ?
Gli-Sufu block: 5.7; 697 NFkB inh: -40.7; XBP1 UPR activ: -7.2; Jurkat NFkB inh: -8.9; UPR CHOP act: -1.2; CHOP inhibitor: 16.6

How did CC(C)(C)c1[nH]nc2c1C(c1ccco1)C(C#N)=C(N)O2 (stereo not drawn) do in these assays?
Gli-Sufu block: 53.8; 697 NFkB inh: 1.4; XBP1 UPR activ: -2.0; Jurkat NFkB inh: 4.2; UPR CHOP act: -1.0; CHOP inhibitor: 15.6; Gli antag conf: 10.5; Gli cytotox: 24.0; Wnt3a counter: -13.3

How did CCOC(=O)C1=CN(Cc2ccco2)S(=O)(=O)N(CC)C1c1ccccc1 (stereo not drawn) do in these assays?
Gli-Sufu block: 52.5; 697 NFkB inh: -2.1; XBP1 UPR activ: 0.6; UPR CHOP act: 0.6; Gli antag conf: 12.2; Gli cytotox: 3.4; Wnt3a counter: -9.9

Results for CCOC(=O)/C(C#N)=C/c1c(Oc2cccc(C)c2)nc2ccccn2c1=O ?
Gli-Sufu block: -0.6; 697 NFkB inh: 0.0; XBP1 UPR activ: -1.7; Jurkat NFkB inh: -9.2; UPR CHOP act: 1.1; CHOP inhibitor: 16.7

From PubChem
